The sample as a whole holds a higher share of hits than the screen did.
CHOP inhibitor: CHOP inhibition in unfolded protein response; CHO-K1 CHOP-promoter luciferase, tunicamycin-induced, 15-18 h; inhibition, % at 10 µM; hit rate 3.8% among 220,000;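 active means compounds that reduced the stress-induced luciferase reporter signal by more than about 70% of percent inhibition, limit read from the data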
697 NFkB inh: lowers PMA/ionomycin-induced NF-kB signal in 697 B cells; AID 435022; inhibition, % at 4 µM; 697 B-cell NF-kB luciferase reporter, 16 h; hit rate 0.33% among 330,000; in the data active means inhibition above about 35%
UPR CHOP act: activators of apoptotic arm of unfolded protein response (CHOP) | CHO-CHOP luciferase reporter, UPR activation, luminescence; percent of tunicamycin response over DMSO baseline | activation, % at 10 µM | hit rate 0.34% among 330,000;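 active means at 10 µM dose, activation of 40% or more, normalized to positive control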
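Assay system: CHO-CHOP cells, stable luciferase reporter of PERK-eIF2a-CHOP signalling / Buffer or medium: F12 plus 10% serum / Compound dosing: one dose, 10 µM in 0.5% DMSO / Times: 6 h compound treatment, 37 °C / Technique: luciferase luminescence / Read-out: % reporter activation, DMSO baseline versus tunicamycin full activation / Benchmarks: tunicamycin and DMSO controls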
XBP1 UPR activ: activators of adaptive arm of unfolded protein response (XBP1); CHO-XBP1 luciferase reporter, IRE1-XBP1 UPR activation, luminescence; percent of tunicamycin response, DMSO as zero; activation, % at 20 µM; hit rate 0.33% among 330,000;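 active means versus positive control, 20 µM dose yields 30% or more activation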
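Signal: luciferase luminescence; Assay system: CHO-XBP1 luciferase reporter cells; Amount: one thousand reporter cells per well; Dosing: 20 µM single concentration, DMSO 1%; Benchmarks: high control tunicamycin 10 µg/mL final, low control DMSO vehicle only; Schedule: 6 h compound exposure at 37 °C, 5% CO2; Evaluation: percent activation relative to tunicamycin reference.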
Jurkat NFkB inh: lowers PMA/ionomycin-induced NF-kB signal in Jurkat cells; inhibition, % at 4 µM; AID 435003; hit rate 0.53% among 330,000; PMA/ionomycin-induced NF-kB luciferase reporter, luminescence; in the data active means inhibition above about 50%
697 NFkB conf: lowers PMA/ionomycin-induced NF-kB signal in 697 B cells | shares compounds with 697 NFkB inh | 697 B-cell NF-kB luciferase, 16 h | inhibition, % at 4 µM | hit rate 35% among 2,000 | AID 449746; in the data active means inhibition mostly above about 28%, no sharp cut-off; inactive means mostly below about 22%
Of the large screens only hits and unclear results are named; the others gave an inactive call (follow-up assays come after a bar, where shown).

CC(C)(C)c1ccc(C(=O)NC(=S)Nc2nc3c(s2)CCCC3)cc1	none
Cc1cc(F)ccc1NC(=O)Nc1ccc2c(c1)OCO2	none (no result: CHOP inhibitor)
CCOC(=O)N1CCC(NC(=O)CSCc2nc(-c3ccc(OCC)cc3)oc2C)CC1	none (no result: CHOP inhibitor)
CCCc1c(NC(=O)Nc2ccc(F)cc2)cnn1-c1ccccc1	none | 697 NFkB conf inactive
Cn1c(N)c(C(=O)CNC2CCCCC2)c(=O)n(C)c1=O	none (no result: CHOP inhibitor)
COc1ccccc1-c1sc2ccccc2c1-c1ccc2c(c1)OCCO2	none (no result: CHOP inhibitor)
CCOC(=O)c1cc(NC(=O)c2ccoc2C)cc(C(=O)OCC)c1	697 NFkB inh 37 | 697 NFkB conf inactive
COc1ccc2cc(-c3cc(C(=O)O)c4ccccc4n3)ccc2c1	none | 697 NFkB conf inactive
Cc1ccc(Nc2nc(=O)c3cccnc3s2)c(Br)c1	none | 697 NFkB conf inactive
CCOc1ccccc1CNC(=O)c1cc2oc3ccccc3c2n1CC	none | 697 NFkB conf inactive
O=C(N/N=C/c1ccc(Cl)cc1Cl)c1ccc(-n2cnnn2)cc1	697 NFkB inh 39 (no result: CHOP inhibitor) | 697 NFkB conf 35
COc1ccc2nc(NC(=O)c3ccco3)sc2c1	none (no result: CHOP inhibitor) | 697 NFkB conf inactive
CCC(C)NC(=O)c1ccc(-n2c(=S)[nH]c3ccccc3c2=O)cc1 (centres undefined)	697 NFkB inh 41 | 697 NFkB conf inactive
CCN(C(=O)CN1C(=O)NC(c2ccccc2)(c2ccc(C)c(C)c2)C1=O)C1CCCCC1 (centres undefined)	697 NFkB inh 44 (no result: CHOP inhibitor) | 697 NFkB conf 27
COc1ccc(-c2nc3ccc(N4CCN(C)CC4)cc3c(=O)[nH]2)cc1	none
Cn1c(=O)oc2cc(S(=O)(=O)N3CCc4ccccc43)ccc21	none
CNC(=S)Nc1ccc(Br)cc1	none
CCOC(=O)CS(=O)(=O)c1nc(-c2ccccc2)cc(C(F)(F)F)n1	none (no result: CHOP inhibitor)
Cc1cccc(C(=O)n2c(=S)nc3ccccn32)c1	none | 697 NFkB conf inactive
COc1cc(-c2nc3n(n2)C(c2ccncc2)C2=C(CCCC2=O)N3)cc(OC)c1OC (centres undefined)	none
COc1ccc(-c2cc(C(=O)N/N=C/c3sccc3C)c3ccccc3n2)c(OC)c1	none | 697 NFkB conf inactive
COC(=O)c1c(NC(=O)COC(=O)c2ccccc2O)sc2c1CCCCC2	none
COC(=O)c1cc(C(=O)NNC(=O)c2ccc3c(c2)OCO3)cc([N+](=O)[O-])c1	none (no result: CHOP inhibitor)
O=C(O)c1nn(-c2ccccc2)nc1-c1nn(-c2ccccc2)nc1C(=O)O	none
O=[N+]([O-])/C=C/c1cn(Cc2ccccc2)c2ccccc12	none
Cc1ccc(S(=O)(=O)Nc2ccc3c(c2)n(C)c(=O)n3C)cc1	697 NFkB inh 47 (no result: CHOP inhibitor) | 697 NFkB conf 29
CCCCN(C)C(=O)c1nc2ccccn2c1CN1CCN(C(=O)c2cccs2)CC1	none
O=C(Nc1ccc(N2CCCCC2)cc1)c1ccccc1	none
COc1ccccc1C(=O)NC(=O)COC(=O)c1ncc(Cl)c(Cl)c1Cl	none (no result: CHOP inhibitor)
Cc1nnc2c3ccccc3c(-c3ccccc3)nn12	697 NFkB inh 43 (no result: CHOP inhibitor) | 697 NFkB conf 32
Cc1cccc(NC(=S)NC2CCN(Cc3ccccc3)CC2)c1C	none
Cn1c(=O)cc(OCCCC(=O)NC2CCCC2)c2ccccc21	697 NFkB inh 68.5 | 697 NFkB conf 46.2
Cn1c(=O)cc(OCCCC(=O)N2CCCCC2)c2ccccc21	697 NFkB inh 38.5 | 697 NFkB conf 42.0
O=C(c1ccc(N2CCCC2)c([N+](=O)[O-])c1)N1CCc2ccccc2C1	697 NFkB inh 37 (no result: CHOP inhibitor) | 697 NFkB conf inactive
CCc1ccc(/C=C2/SC(=S)N(CCC(=O)Nc3cccnc3)C2=O)cc1	697 NFkB inh 77 (no result: CHOP inhibitor) | 697 NFkB conf 67
COc1ccc(NS(=O)(=O)c2ccc(-c3coc(C)n3)cc2)cc1	none (no result: CHOP inhibitor)
Cc1ccc(C(=O)N2CC(C)OC(C)C2)cc1S(=O)(=O)N1CCCCC1 (centres undefined)	none (no result: CHOP inhibitor)
CC(C)(C)c1csc(NC(=O)Cc2ccc(S(=O)(=O)N3CCOCC3)s2)n1	none (no result: CHOP inhibitor)
Cc1ccc(Cn2nc(C)c(NC(=O)c3cc(C)no3)c2C)cc1	none
Cc1ccc(-c2csc3ncnc(Nc4ccc(C(=O)O)cc4)c23)cc1	697 NFkB inh 36 | 697 NFkB conf inactive
O=C(/C=C/Nc1ccc(Br)cc1F)c1ccco1	none | 697 NFkB conf inactive
COc1ccc(/C=N\NC(=O)c2sccc2C)cc1Cn1nc(C)cc1C	697 NFkB inh 39.2 (no result: CHOP inhibitor) | 697 NFkB conf 44.5
c1ccc(-c2n[nH]c3c2CCC3)cc1	none
CC1(C)C[C@H](O)[C@]2(CO)CC[C@]3(C)C(=CCC4[C@@]5(C)CC[C@H](O)C(C)(C)C5CC[C@]43C)[C@@H]2C1 (some centres undefined)	none (no result: CHOP inhibitor)
OC(CNCCc1ccccc1)COc1ccc(OCC(O)CNCCc2ccccc2)cc1 (centres undefined)	none
Cc1cccc(C)c1-n1c(C)cc(/C=N\Nc2ccc([N+](=O)[O-])cn2)c1C	none
CCC(C)c1ccc(-c2cc(C(=O)OCC(=O)Nc3cc(C)on3)c3ccccc3n2)cc1 (centres undefined)	CHOP inhibitor 85 | 697 NFkB conf inactive
O=C(NCc1ccco1)C1CCN(S(=O)(=O)c2cccc([N+](=O)[O-])c2)CC1	none (no result: CHOP inhibitor)
O=C(CCCCCCC(=O)Nc1ccccc1)NO	none (no result: CHOP inhibitor) | 697 NFkB conf inactive
CCCCN(C)CCCNC(=O)C1(O)c2ccccc2NC(=O)N1c1ccc(Cl)cc1 (centres undefined)	none (no result: CHOP inhibitor)
N#Cc1ccc(-c2nc3cc(Cl)ccc3c(=O)n2O)cc1	none (no result: CHOP inhibitor)
COc1ccc(-c2ccc(OC)c([C@H]3[C@H]4C=CC[C@@H](C)[C@@H]4C(=O)N3Cc3ccccc3)c2)cc1	697 NFkB inh 54 | 697 NFkB conf 39
Cc1cc(C)c(CN2CCN(C(=O)Cn3cnc4c(NCc5ccccc5)ncnc43)CC2)c(C)c1	697 NFkB inh 74 (no result: CHOP inhibitor, Jurkat NFkB inh) | 697 NFkB conf 82
CCOc1ccc(/C=C2\SC(=S)N(CCCC(=O)NCCCN3CCOCC3)C2=O)cc1	697 NFkB inh 38 (no result: CHOP inhibitor) | 697 NFkB conf 52
CCOc1cc(/C=N/NC(=O)c2ccc(NC(=O)C3CC3)cc2)ccc1O	697 NFkB inh 38.5 (no result: CHOP inhibitor) | 697 NFkB conf inactive
O=C(O)CCSc1ncnc2sc(-c3ccccc3)cc12	CHOP inhibitor 89, 697 NFkB inh 81 | 697 NFkB conf 62
COCCN1CN(S(=O)(=O)c2cccc(Cl)c2)c2nc3ccccc3nc21	none (no result: CHOP inhibitor)
CCn1c(=O)c2cc(C(=O)NCc3cccs3)sc2c2ccccc21	697 NFkB inh 39 | 697 NFkB conf 36
Cc1ccc(NC(=O)COc2ccc(C(=O)c3ccccc3)cc2)c(O)c1	none (no result: CHOP inhibitor)
COc1cc(C(=O)Nc2cc(C)c(OCC(=O)N3CCOCC3)c(C)c2)cc(OC)c1OC	697 NFkB inh 36 | 697 NFkB conf 32
CCOc1cc(/C=C2\N=C(SC(C)C(N)=O)N(c3ccc(OC(F)F)cc3)C2=O)ccc1O (centres undefined)	697 NFkB inh 41 (no result: CHOP inhibitor) | 697 NFkB conf inactive
CCC(C)N(C(=O)CSc1nnc(C)n1C)C1CCS(=O)(=O)C1 (centres undefined)	none (no result: CHOP inhibitor)
CCOc1cccc(C2c3c(oc4ccccc4c3=O)C(=O)N2c2ccccn2)c1 (centres undefined)	none
